# Experimental data reported in ChEMBL document CHEMBL3632581, “Dimers of Melampomagnolide B Exhibit Potent Anticancer Activity against Hematological and Solid Tumor Cells” (J Med Chem, 2015).
# Key:
# [1] = Antileukemic activity against human M9-ENL1 cells after 24 hrs by annexin V/7-AAD staining-based flow cytometric analysis; format: functional, cell-based
# Method in brief: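 M9-ENL1 cells in alpha-MEM with 5% human plasma, 20% FBS, SCF, IL-3, IL-7 and FLT3. Drug came from a DMSO stock diluted in PBS (≤0.5% DMSO final), for 24 h over 0.5-10 μM. Cells negative for both annexin V and 7-AAD were taken as non-apoptotic and normalized to vehicle. EC50 read from dose-response curves, triplicate.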
# [2] = Antileukemic activity against human AML01 cells after 24 hrs by annexin V/7-AAD staining-based flow cytometric analysis; format: functional, cell-based
# Method in brief: (§1)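 Primary AML specimens from consenting donors, isolated by Ficoll-Paque gradient and sometimes cryopreserved. Cells were held 1 h in serum-free IMDM with 20% BIT 9500, LDL and β-mercaptoethanol before drug (DMSO stock diluted in PBS, ≤0.5% DMSO final). Exposure was 24 h over 0.5-10 μM. Annexin V/7-AAD double-negative cells, normalized to vehicle, gave the EC50. Run in triplicate.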
# [3] = Antileukemic activity against human AML02 cells after 24 hrs by annexin V/7-AAD staining-based flow cytometric analysis; format: functional, cell-based; method in brief: as §1
# [4] = Antileukemic activity against human AML05 cells after 24 hrs by annexin V/7-AAD staining-based flow cytometric analysis; format: functional, cell-based; method in brief: as §1
# [5] = Potency index, ratio of parthenolide EC50 to compound EC50 for human M9-ENL1 cells; format: functional
# [6] = Antileukemic activity against human AML03 cells after 24 hrs by annexin V/7-AAD staining-based flow cytometric analysis; format: functional, cell-based; method in brief: as §1
# [7] = Antileukemic activity against human AML04 cells after 24 hrs by annexin V/7-AAD staining-based flow cytometric analysis; format: functional, cell-based; method in brief: as §1
# [8] = Cytotoxicity against hematopoietic progenitor cells isolated from human umbilical cord blood by annexin V staining-based flow cytometric analysis; format: cell-based
# Method in brief: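 Cord-blood mononuclear cells from Ficoll-Paque were plated in serum-free medium, with drug from a DMSO stock (≤0.5% DMSO final). Cells were stained for CD34, CD45 and annexin V. The non-apoptotic fraction (annexin V-negative within the CD34+CD45dim compartment) was normalized to vehicle, and EC50 was fitted where possible. Triplicate.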
Compound,EC50 [1],EC50 [2],EC50 [3],EC50 [4],EC50 [6],EC50 [7],Ratio EC50 [5],EC50 [8]
C=C1C(=O)O[C@H]2[C@H]1CC/C(COC(=O)NCCCCCCNC(=O)OC/C1=C/CC[C@@]3(C)O[C@H]3[C@H]3OC(=O)C(=C)[C@@H]3CC1)=C\CC[C@@]1(C)O[C@@H]21,1500 nM,1600 nM,1200 nM,1700 nM,3500 nM,3700 nM,2,> 10000 nM
C=C1C(=O)O[C@H]2[C@H]1CC/C(COC(=O)NCCCCCCCCCNC(=O)OC/C1=C/CC[C@@]3(C)O[C@H]3[C@H]3OC(=O)C(=C)[C@@H]3CC1)=C\CC[C@@]1(C)O[C@@H]21,2000 nM,1900 nM,1500 nM,3200 nM,2400 nM,3700 nM,2,> 10000 nM
C=C1C(=O)O[C@H]2[C@H]1CC/C(COC(=O)NCCCCCCCCCCNC(=O)OC/C1=C/CC[C@@]3(C)O[C@H]3[C@H]3OC(=O)C(=C)[C@@H]3CC1)=C\CC[C@@]1(C)O[C@@H]21,2900 nM,2300 nM,2000 nM,3300 nM,2900 nM,4200 nM,2,> 10000 nM
C=C1C(=O)O[C@H]2[C@H]1CC/C(COC(=O)OCCCCCOC(=O)OC/C1=C/CC[C@@]3(C)O[C@H]3[C@H]3OC(=O)C(=C)[C@@H]3CC1)=C\CC[C@@]1(C)O[C@@H]21,2400 nM,,2200 nM,2100 nM,1400 nM,,2,
C=C1C(=O)O[C@@H]2C3O[C@]3(C)CC/C=C(\C)CC[C@@H]12 (some centres not stated),6000 nM,16000 nM,2500 nM,7000 nM,4700 nM,8000 nM,,

# These reach a lower EC50 [1]. Values come first.
EC50 [1],EC50 [2],EC50 [3],EC50 [4],EC50 [6],EC50 [7],Compound,Ratio EC50 [5],EC50 [8]
1200 nM,930 nM,,2700 nM,860 nM,2700 nM,C=C1C(=O)O[C@H]2[C@H]1CC/C(COC(=O)OCCCCOC(=O)OC/C1=C/CC[C@@]3(C)O[C@H]3[C@H]3OC(=O)C(=C)[C@@H]3CC1)=C\CC[C@@]1(C)O[C@@H]21,2,
1100 nM,1700 nM,1300 nM,2400 nM,5700 nM,3600 nM,C=C1C(=O)O[C@H]2[C@H]1CC/C(COC(=O)NCCCCCCCNC(=O)OC/C1=C/CC[C@@]3(C)O[C@H]3[C@H]3OC(=O)C(=C)[C@@H]3CC1)=C\CC[C@@]1(C)O[C@@H]21,2,> 10000 nM
1000 nM,2600 nM,2300 nM,3700 nM,,,C=C1C(=O)O[C@H]2[C@H]1CC/C(COC(=O)NCCCNC(=O)OC/C1=C/CC[C@@]3(C)O[C@H]3[C@H]3OC(=O)C(=C)[C@@H]3CC1)=C\CC[C@@]1(C)O[C@@H]21,2,
540 nM,1600 nM,,,,,C=C1C(=O)O[C@H]2[C@H]1CC/C(COC(=O)OC/C1=C/CC[C@@]3(C)O[C@H]3[C@H]3OC(=O)C(=C)[C@@H]3CC1)=C\CC[C@@]1(C)O[C@@H]21,2,
